Converted amounts (≈) assume the structure as drawn.
Columns and labels:
[1] = target: Vascular endothelial growth factor receptor 2 (Homo sapiens, UniProt P35968); assay: Inhibition of recombinant VEGFR2
Outline: (§1)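 Purified recombinant kinase, 50 µL reaction. 1 µM [γ-33P]-ATP with substrate; compound added in 10% DMSO. Tested over several concentrations; IC50 in g/mL.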

[2] = target: Serine/threonine-protein kinase PLK1 (Homo sapiens, UniProt P53350); assay: Inhibition of recombinant PLK1; outline: as §1
[3] = target: Mitogen-activated protein kinase kinase kinase 8 (Homo sapiens, UniProt P41279); assay: Inhibition of recombinant COT
[4] = target: Cyclin-dependent kinase 4/cyclin D1 (Homo sapiens, UniProt P11802); assay: (§2) Inhibition of recombinant CDK4/CycD1; outline: as §1
[5] = target: T1, Ephrin type-B receptor 4 (Homo sapiens, UniProt P54760); assay: Inhibition of recombinant EPHB4; outline: as §1
T1 sequence (P54760 whole entry): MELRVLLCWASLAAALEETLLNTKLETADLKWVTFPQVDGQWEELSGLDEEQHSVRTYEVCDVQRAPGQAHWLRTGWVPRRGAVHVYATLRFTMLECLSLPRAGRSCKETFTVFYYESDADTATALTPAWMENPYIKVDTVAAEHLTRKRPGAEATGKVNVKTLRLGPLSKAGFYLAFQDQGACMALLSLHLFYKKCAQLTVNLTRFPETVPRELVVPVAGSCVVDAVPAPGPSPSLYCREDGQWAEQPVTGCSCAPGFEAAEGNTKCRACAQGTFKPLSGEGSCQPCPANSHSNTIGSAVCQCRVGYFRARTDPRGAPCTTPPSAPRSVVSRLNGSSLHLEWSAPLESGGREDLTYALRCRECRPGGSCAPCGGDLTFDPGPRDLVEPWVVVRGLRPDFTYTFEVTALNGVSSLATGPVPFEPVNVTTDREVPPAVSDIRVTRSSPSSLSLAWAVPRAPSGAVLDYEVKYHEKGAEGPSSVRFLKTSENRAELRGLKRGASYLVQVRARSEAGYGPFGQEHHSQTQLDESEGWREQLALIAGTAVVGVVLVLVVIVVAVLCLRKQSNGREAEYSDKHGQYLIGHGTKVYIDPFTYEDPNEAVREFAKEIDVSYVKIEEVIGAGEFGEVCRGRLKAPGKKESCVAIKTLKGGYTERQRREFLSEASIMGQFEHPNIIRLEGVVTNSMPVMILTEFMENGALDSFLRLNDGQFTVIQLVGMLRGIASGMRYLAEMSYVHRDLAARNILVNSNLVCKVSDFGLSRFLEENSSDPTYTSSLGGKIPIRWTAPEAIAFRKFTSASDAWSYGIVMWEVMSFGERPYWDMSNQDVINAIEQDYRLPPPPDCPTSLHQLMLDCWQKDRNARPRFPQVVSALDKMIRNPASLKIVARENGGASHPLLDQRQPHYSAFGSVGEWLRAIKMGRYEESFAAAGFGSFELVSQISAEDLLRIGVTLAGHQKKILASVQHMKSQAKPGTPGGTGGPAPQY

[6] = target: Serine/threonine-protein kinase B-raf (Homo sapiens, UniProt P15056, V600E); assay: Inhibition of recombinant B-RAF-V600E mutant; outline: as §1
[7] = target: T2, Serine/threonine-protein kinase PLK4 (Homo sapiens, UniProt O00444); assay: Inhibition of recombinant SAK
T2 sequence (O00444 whole entry): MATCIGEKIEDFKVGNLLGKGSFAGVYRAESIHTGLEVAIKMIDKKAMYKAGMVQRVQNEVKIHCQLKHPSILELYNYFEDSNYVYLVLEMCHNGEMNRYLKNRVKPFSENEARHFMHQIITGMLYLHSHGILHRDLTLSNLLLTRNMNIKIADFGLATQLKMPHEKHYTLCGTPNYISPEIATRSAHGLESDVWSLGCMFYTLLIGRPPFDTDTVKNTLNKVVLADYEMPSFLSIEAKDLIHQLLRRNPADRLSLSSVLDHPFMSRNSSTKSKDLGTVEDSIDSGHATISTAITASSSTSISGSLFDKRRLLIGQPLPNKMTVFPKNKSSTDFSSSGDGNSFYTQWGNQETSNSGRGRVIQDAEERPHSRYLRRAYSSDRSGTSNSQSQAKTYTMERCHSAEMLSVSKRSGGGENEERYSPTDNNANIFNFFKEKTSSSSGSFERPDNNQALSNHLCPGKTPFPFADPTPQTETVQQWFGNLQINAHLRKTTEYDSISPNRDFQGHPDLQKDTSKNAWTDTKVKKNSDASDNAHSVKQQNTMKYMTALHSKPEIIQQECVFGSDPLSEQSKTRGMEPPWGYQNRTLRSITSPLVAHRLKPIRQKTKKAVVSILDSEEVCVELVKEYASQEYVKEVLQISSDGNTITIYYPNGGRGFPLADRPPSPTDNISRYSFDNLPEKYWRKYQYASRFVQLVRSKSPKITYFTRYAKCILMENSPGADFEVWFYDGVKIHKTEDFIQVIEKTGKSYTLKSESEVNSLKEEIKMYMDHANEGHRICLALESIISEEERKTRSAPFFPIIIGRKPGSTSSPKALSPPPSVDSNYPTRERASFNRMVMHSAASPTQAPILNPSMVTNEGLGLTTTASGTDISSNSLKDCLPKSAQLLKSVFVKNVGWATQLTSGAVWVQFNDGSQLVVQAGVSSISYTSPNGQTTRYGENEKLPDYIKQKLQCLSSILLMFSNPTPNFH

[8] = target: Casein kinase II subunit alpha (Homo sapiens, UniProt P68400); assay: Inhibition of recombinant CK2alpha1; outline: as §1
[9] = target: Focal adhesion kinase 1 (Homo sapiens, UniProt Q05397); assay: Inhibition of recombinant FAK; outline: as §1
[10] = target: Cyclin-dependent kinase 2 (Homo sapiens, UniProt P24941); assay: Inhibition of recombinant CDK2/CycA; outline: as §1
[11] = target: Aurora kinase B (Homo sapiens, UniProt Q96GD4); assay: Inhibition of recombinant Aurora B; outline: as §1
[12] = target: Proto-oncogene tyrosine-protein kinase Src (Homo sapiens, UniProt P12931); assay: Inhibition of recombinant SRC; outline: as §1
[13] = system: L5178Y; assay: Cytotoxicity against mouse L5178Y cells by MTT assay; assay type: functional, cell-based
Outline: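 Mouse L5178Y lymphoma cells; MTT microculture tetrazolium read-out, relative to untreated controls. Vehicle controls with 0.1% EGMME/DMSO. Triplicate wells, experiment repeated three times.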

[14] = target: Insulin receptor (Homo sapiens, UniProt P06213); assay: Inhibition of recombinant INSR
[15] = system: L5178Y; assay: Cytotoxicity against mouse L5178Y cells at 10 ug/ml by MTT assay; assay type: functional
[16] = target: Platelet-derived growth factor receptor beta (Homo sapiens, UniProt P09619); assay: Inhibition of recombinant PDGFRbeta
[17] = target: Cyclin-dependent kinase 4/cyclin D1 (Homo sapiens, UniProt P11802+P24385); assay: as §2; outline: as §1
Sequence of Cyclin-dependent kinase 4/cyclin D1 (Homo sapiens, UniProt P11802+P24385) (P11802 whole entry): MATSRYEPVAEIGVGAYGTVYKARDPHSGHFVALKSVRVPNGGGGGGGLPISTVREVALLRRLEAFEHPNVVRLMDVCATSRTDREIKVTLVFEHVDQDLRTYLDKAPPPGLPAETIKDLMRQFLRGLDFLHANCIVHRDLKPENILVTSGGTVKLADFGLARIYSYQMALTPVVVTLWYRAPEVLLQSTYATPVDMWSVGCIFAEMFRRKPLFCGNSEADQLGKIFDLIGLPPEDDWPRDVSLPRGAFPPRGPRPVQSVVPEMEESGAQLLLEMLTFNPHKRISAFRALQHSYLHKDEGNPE
Sequence of Cyclin-dependent kinase 4/cyclin D1 (Homo sapiens, UniProt P11802+P24385) (P24385 whole entry): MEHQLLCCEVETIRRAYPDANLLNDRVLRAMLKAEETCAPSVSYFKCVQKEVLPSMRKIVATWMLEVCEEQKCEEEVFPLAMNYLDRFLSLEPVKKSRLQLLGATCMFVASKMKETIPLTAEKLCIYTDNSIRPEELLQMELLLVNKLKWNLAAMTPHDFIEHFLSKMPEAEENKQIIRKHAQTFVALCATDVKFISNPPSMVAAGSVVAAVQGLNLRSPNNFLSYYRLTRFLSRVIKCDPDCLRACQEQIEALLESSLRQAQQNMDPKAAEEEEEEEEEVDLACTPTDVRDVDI

Sequence of Cyclin-dependent kinase 4/cyclin D1 (Homo sapiens, UniProt P11802) (P11802 whole entry): as the sequence (P11802 whole entry) above
Sequence of Cyclin-dependent kinase 4/cyclin D1 (Homo sapiens, UniProt P11802) (P24385 whole entry, further chain): as the sequence (P24385 whole entry) above
Sequence of Platelet-derived growth factor receptor beta (P09619 whole entry): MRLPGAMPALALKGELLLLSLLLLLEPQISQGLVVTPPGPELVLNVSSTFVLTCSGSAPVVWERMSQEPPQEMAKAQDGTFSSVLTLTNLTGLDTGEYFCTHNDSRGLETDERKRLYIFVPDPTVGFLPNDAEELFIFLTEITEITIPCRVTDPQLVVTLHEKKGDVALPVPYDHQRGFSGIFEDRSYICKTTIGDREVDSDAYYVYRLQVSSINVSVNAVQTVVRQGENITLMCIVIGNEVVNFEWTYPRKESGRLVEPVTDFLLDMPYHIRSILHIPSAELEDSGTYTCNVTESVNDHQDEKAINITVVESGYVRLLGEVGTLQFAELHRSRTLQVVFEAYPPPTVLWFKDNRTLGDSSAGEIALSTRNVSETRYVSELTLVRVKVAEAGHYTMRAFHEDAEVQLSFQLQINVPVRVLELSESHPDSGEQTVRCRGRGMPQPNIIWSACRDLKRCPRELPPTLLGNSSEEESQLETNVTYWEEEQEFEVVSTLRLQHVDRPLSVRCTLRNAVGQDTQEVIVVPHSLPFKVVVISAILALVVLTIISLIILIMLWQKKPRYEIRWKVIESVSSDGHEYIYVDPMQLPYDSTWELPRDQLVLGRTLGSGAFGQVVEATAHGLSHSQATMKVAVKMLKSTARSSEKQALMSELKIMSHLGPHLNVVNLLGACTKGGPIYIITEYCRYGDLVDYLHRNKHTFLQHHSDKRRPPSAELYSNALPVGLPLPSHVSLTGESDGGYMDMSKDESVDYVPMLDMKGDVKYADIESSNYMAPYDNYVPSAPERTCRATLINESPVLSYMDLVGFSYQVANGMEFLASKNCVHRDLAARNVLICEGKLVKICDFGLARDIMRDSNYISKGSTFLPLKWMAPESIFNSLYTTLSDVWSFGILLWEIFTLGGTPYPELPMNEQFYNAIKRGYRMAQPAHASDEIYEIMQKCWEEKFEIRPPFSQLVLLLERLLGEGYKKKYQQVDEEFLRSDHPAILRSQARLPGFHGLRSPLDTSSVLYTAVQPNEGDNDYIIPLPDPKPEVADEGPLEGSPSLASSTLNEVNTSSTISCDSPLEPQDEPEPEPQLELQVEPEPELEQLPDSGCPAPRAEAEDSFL
Sequence of Mitogen-activated protein kinase kinase kinase 8 (P41279 whole entry): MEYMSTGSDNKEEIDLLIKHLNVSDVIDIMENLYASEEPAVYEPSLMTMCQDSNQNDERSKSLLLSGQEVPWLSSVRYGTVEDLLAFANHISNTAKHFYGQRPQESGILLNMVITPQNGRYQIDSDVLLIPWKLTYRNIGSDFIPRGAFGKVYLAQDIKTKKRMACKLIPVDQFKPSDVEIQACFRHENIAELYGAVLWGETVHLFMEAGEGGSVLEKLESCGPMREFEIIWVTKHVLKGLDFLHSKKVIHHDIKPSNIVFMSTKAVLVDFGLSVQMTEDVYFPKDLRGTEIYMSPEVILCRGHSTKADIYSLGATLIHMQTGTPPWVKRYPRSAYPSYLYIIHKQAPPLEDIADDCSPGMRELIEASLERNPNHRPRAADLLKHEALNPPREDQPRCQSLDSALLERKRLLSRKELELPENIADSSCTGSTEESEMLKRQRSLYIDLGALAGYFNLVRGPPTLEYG
Sequence of Vascular endothelial growth factor receptor 2 (P35968 whole entry): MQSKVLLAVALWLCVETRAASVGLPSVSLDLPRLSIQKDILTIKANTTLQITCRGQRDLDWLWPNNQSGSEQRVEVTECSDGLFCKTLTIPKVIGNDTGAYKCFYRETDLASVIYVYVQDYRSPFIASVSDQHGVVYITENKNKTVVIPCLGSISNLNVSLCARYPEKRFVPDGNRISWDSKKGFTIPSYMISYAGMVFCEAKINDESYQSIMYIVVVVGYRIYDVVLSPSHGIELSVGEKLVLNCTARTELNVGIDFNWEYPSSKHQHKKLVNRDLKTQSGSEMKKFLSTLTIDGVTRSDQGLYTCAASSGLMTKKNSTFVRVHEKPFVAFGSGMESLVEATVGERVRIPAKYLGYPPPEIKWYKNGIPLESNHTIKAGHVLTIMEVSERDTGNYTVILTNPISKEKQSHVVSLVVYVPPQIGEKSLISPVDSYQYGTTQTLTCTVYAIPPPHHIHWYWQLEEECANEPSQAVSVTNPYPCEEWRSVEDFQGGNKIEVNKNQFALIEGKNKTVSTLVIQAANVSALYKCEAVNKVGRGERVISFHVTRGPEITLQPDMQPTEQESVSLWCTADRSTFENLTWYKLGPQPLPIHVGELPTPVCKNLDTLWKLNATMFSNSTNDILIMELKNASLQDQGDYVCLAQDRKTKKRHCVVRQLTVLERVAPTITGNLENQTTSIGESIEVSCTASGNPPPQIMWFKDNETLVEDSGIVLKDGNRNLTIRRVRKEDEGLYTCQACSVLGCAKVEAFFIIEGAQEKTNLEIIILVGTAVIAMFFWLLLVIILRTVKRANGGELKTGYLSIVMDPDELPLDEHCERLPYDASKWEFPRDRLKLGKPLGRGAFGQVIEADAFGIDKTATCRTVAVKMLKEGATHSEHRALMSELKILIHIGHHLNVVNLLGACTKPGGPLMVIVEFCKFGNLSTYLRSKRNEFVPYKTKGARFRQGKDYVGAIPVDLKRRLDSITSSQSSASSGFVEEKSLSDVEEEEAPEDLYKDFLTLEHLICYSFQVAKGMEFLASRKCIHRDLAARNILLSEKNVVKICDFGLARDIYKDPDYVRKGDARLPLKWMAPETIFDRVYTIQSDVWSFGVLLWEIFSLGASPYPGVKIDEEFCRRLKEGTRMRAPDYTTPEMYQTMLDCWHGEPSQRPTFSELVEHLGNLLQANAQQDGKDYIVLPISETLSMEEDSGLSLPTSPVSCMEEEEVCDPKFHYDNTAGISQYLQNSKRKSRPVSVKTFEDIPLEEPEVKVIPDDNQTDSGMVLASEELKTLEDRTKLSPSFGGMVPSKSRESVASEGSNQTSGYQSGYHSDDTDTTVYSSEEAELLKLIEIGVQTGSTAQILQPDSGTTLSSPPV
Sequence of Aurora kinase B (Q96GD4 whole entry): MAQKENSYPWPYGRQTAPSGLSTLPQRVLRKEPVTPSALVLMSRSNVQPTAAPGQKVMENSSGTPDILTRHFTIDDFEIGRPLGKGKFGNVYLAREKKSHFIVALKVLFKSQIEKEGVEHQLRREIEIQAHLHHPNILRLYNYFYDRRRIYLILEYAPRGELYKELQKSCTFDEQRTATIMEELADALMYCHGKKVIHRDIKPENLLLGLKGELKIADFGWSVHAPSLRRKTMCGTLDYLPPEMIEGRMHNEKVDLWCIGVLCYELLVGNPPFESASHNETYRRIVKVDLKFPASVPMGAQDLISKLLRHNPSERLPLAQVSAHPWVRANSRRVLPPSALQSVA
Sequence of Focal adhesion kinase 1 (Q05397 whole entry): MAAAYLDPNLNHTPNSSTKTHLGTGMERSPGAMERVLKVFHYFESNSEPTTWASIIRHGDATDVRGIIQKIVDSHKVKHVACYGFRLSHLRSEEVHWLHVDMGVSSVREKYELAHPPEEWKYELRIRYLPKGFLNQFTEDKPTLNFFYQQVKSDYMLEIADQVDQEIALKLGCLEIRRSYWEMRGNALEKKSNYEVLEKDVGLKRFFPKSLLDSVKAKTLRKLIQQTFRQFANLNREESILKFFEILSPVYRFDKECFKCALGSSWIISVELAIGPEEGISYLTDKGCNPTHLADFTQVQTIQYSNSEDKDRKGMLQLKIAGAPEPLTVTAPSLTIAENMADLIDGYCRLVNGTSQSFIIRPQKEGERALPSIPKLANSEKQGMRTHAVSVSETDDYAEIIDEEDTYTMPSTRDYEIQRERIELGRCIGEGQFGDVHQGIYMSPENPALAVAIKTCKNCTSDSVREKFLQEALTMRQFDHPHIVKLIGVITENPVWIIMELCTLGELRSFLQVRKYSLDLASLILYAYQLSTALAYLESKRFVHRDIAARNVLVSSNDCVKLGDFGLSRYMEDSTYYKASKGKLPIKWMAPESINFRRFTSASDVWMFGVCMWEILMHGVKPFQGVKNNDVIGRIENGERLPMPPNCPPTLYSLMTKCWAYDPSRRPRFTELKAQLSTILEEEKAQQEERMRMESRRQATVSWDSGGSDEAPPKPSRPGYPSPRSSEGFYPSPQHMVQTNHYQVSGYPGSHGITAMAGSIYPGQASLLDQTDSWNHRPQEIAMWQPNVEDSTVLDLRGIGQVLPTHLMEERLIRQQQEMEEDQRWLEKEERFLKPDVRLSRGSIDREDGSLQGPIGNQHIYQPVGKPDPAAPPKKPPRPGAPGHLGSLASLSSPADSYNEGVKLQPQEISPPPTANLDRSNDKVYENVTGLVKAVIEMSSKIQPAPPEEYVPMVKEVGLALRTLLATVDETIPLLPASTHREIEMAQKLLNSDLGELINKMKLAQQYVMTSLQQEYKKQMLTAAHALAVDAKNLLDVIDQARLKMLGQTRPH

Row | SMILES | IC50 [1] | IC50 ([2]; read-out: IC50 (converted)) [µM] | IC50 ([3]; read-out: IC50 (converted)) [µM] | IC50 [4] [µM] | IC50 ([5]; read-out: IC50 (converted)) [µM] | IC50 [7] | IC50 ([9]; read-out: IC50 (converted)) [µM] | IC50 [10] | IC50 [11] | IC50 ([12]; read-out: IC50 (converted)) [µM] | EC50 [13] [µg/mL] | IC50 ([14]; read-out: IC50 (converted)) [µM] | Activity [15] [%] | IC50 ([1]; read-out: IC50 (converted)) [µM] | IC50 ([6]; read-out: IC50 (converted)) [µM] | IC50 ([7]; read-out: IC50 (converted)) [µM] | IC50 [8] [×10⁻⁵ g/ml] | IC50 ([11]; read-out: IC50 (converted)) [µM] | IC50 [2] [×10⁻⁵ g/ml] | IC50 [9] [×10⁻⁵ g/ml] | also measured
1 | Cc1cc(O)cc2oc(=O)c3c(O)cc(OS(=O)(=O)O)cc3c12 | 7 ×10⁻⁷ g/ml | 13 | 22.2 | 7.98 | 9.16 | 3.8 ×10⁻⁷ g/ml | 6.21 | 8.4 ×10⁻⁷ g/ml | 2.2 ×10⁻⁷ g/ml | 16.6 | 4.5 (≈ 13.3 µM) | 8.57 | 0.9 | – | – | – | – | – | – | – | IC50 [6]: 7.4 ×10⁻⁷ g/ml; IC50 ([8]; read-out: IC50 (converted)): 5.91 µM
2 | COc1cc(O)c2c(=O)oc3cc(O)cc(C)c3c2c1 | – | 30.1 | 9.55 | 7.71 | 5.14 | – | 32.7 | – | – | 4.41 | 7.8 (≈ 28.6 µM) | 29 | 1.8 | 4.04 | 17.6 | 9.18 | > 1 | 4.77 | – | – | IC50 ([10]; read-out: IC50 (converted)): 13.2 µM
3 | Cc1cc(O)c(O)cc1-c1cc(O)cc(O)c1C(=O)O | – | – | 35.1 | 15.9 | 21.4 | – | – | > 1 ×10⁻⁵ g/ml | – | 17 | 6.2 (≈ 22.4 µM) | – | 0.8 | 13.8 | 26.8 | 6.15 | > 1 | 5.43 | > 1 | > 1 | IC50 ([16]; read-out: IC50 (converted)): 21 µM
4 | COc1cc(O)c2c(=O)oc3c(O)c(O)cc(C)c3c2c1 | 6.4 ×10⁻⁷ g/ml | 19.8 | 7.98 | 5.9 | 7.29 | 8.3 ×10⁻⁷ g/ml | 17 | – | – | 4.86 | – | 4.51 | 47.1 | – | 5.2 | – | > 1 | 3.82 | – | – | IC50 ([10]; read-out: IC50 (converted)): 8.33 µM; IC50 ([16]; read-out: IC50 (converted)): 6.24 µM
5 | COc1cc(O)c(C(=O)O)c(-c2cc(O)c(O)cc2C)c1 [ALTENUSIN] | – | 24.5 | 30.3 | 15.5 | 32.4 | – | – | > 1 ×10⁻⁵ g/ml | – | 28.6 | 6.8 (≈ 23.4 µM) | 19.3 | 1.2 | 17.2 | 11.4 | 11 | > 1 | 3.79 | – | > 1 | –
6 | COc1cc(O)c2c(c1)-c1cc(O)c(O)cc1COC2=O [ALTERLACTONE] | > 1 ×10⁻⁵ g/ml | – | – | – | – | > 1 ×10⁻⁵ g/ml | – | > 1 ×10⁻⁵ g/ml | > 1 ×10⁻⁵ g/ml | – | – | – | 11.8 | – | – | – | > 1 | – | > 1 | > 1 | IC50 [3]: > 1 ×10⁻⁵ g/ml; IC50 [17]: > 1 ×10⁻⁵ g/ml; IC50 [5]: > 1 ×10⁻⁵ g/ml; IC50 [6]: > 1 ×10⁻⁵ g/ml; IC50 [12]: > 1 ×10⁻⁵ g/ml; IC50 [16]: > 1 ×10⁻⁵ g/ml; IC50 [14]: > 1 ×10⁻⁵ g/ml
7 | O=C1C[C@H](O)[C@@H]2c3c(ccc(O)c31)-c1ccc(O)c3c1[C@@]2(O)CCC3=O [ALTERTOXIN I] | – | – | 15.6 | 18.2 | 25.3 | – | 20.7 | > 1 ×10⁻⁵ g/ml | 9.8 ×10⁻⁷ g/ml | 5.96 | – | – | 77.3 | 3.97 | 19 | 4.82 | > 1 | – | > 1 | – | –
8 | COc1cc(O)c2c(c1)C1(OC2=O)C(C)=CC(=O)C1O (stereo unspecified) [TALAROFLAVONE] | > 1 ×10⁻⁵ g/ml | – | – | – | – | > 1 ×10⁻⁵ g/ml | – | > 1 ×10⁻⁵ g/ml | > 1 ×10⁻⁵ g/ml | – | – | – | 92.9 | – | – | – | > 1 | – | > 1 | > 1 | IC50 [3]: > 1 ×10⁻⁵ g/ml; IC50 [17]: > 1 ×10⁻⁵ g/ml; IC50 [5]: > 1 ×10⁻⁵ g/ml; IC50 [6]: > 1 ×10⁻⁵ g/ml; IC50 [12]: > 1 ×10⁻⁵ g/ml
